Results reported in ChEMBL document CHEMBL3046847, “Synthesis and in vitro antiproliferative activity of novel 12(H)-quino[3,4-b][1,4]benzothiazine derivatives” (Med Chem Res, 2013).
Values after ≈ are worked out from the molar mass of the structure shown.

Legend:
SNB-19 = assay: Cytotoxicity against Homo sapiens (human) SNB19 cells assessed as cell viability after 72 hr by WST-1 assay; format: functional, cell-based
How it was run: (§1)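 Cells grown in D-MEM with 12 % FCS, streptomycin and penicillin at 37 °C, 5 % CO2, seeded at 1×10^4 cells/well. Exposed to compounds at 0–100 μg/ml for 72 h, then incubated with WST-1 for 2 h. Absorbance was read at 450 nm against a background control. Values are means of at least two independent experiments run in triplicate.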

C32 = assay: Cytotoxicity against Homo sapiens (human) C32 cells assessed as cell viability after 72 hr by WST-1 assay; format: functional, cell-based; how it was run: as §1
[1] = Homo sapiens, SNB-19, 72 h, read-out: IC50
[2] = Homo sapiens, C32, 72 h, read-out: IC50

## c1ccc2c(c1)Nc1c(cnc3ccccc13)S2
SNB-19; [1]
  IC50: 9.6 µg/mL (≈ 38.3 µM)
C32; [2]
  IC50: 8.9 µg/mL (≈ 35.6 µM)

## c1cnc2c(c1)Nc1c(cnc3ccccc13)S2
SNB-19; [1]
  IC50: 10.2 µg/mL (≈ 40.6 µM)
C32; [2]
  IC50: 8.7 µg/mL (≈ 34.6 µM)

## c1cnc2c(c1)N(CCN1CCCCC1)c1c(cnc3ccccc13)S2
SNB-19; [1]
  IC50: 7.3 µg/mL (≈ 20.1 µM)
C32; [2]
  IC50: 7.9 µg/mL (≈ 21.8 µM)

## Clc1ccc2c(c1)Sc1cnc3ccccc3c1N2
SNB-19; snb-19
  IC50: Not Active
C32; [2]
  IC50: 7.8 µg/mL (≈ 27.4 µM)

## Fc1ccc2c(c1)Sc1cnc3ccccc3c1N2
SNB-19; snb-19
  IC50: Not Active
C32; [2]
  IC50: 9.4 µg/mL (≈ 35 µM)

## Cc1ccc2c(c1)Sc1cnc3ccccc3c1N2
SNB-19; snb-19
  IC50: Not Active
C32; [2]
  IC50: 8.7 µg/mL (≈ 32.9 µM)

## CN(C)CCCN1c2cccnc2Sc2cnc3ccccc3c21
SNB-19; [1]
  IC50: 8.2 µg/mL (≈ 24.4 µM)
C32; [2]
  IC50: 6.5 µg/mL (≈ 19.3 µM)

## Brc1ccc2c(c1)Sc1cnc3ccccc3c1N2
SNB-19; snb-19
  IC50: Not Active
C32; [2]
  IC50: 8.6 µg/mL (≈ 26.1 µM)

## Cc1ccc2c(c1)Sc1cnc3ccccc3c1N2CCN1CCCCC1
SNB-19; [1]
  IC50: 6.6 µg/mL (≈ 17.6 µM)
C32; [2]
  IC50: 6.9 µg/mL (≈ 18.4 µM)

## Fc1ccc2c(c1)Sc1cnc3ccccc3c1N2CCN1CCCCC1
SNB-19; [1]
  IC50: 12.4 µg/mL (≈ 32.7 µM)
C32; [2]
  IC50: 7 µg/mL (≈ 18.4 µM)

## c1ccc2c(c1)Sc1cnc3ccccc3c1N2CCN1CCCCC1
SNB-19; [1]
  IC50: 6.7 µg/mL (≈ 18.5 µM)
C32; [2]
  IC50: 5.6 µg/mL (≈ 15.5 µM)

## Cc1cccc2c1Nc1c(cnc3ccccc13)S2
SNB-19; snb-19
  IC50: Not Active
C32; c32
  IC50: Not Active
